The test system of series [1] is Human immunodeficiency virus 1. Kind of series: Antiviral activity against HIV1 BaL in human PBMC assessed as blockade of reverse transcriptase activity. Type of series: functional, organism-based. To be noted: Human immunodeficiency virus 1, BaL. In a few lines: (§1)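 PHA-stimulated PBMCs, 8 × 10^6 cells/ml in RPMI with 20% FBS and 10% IL-2, preincubated 1 h at 37°C with compound serially diluted fourfold. Then infected with virus premixed with compound (IIIB for line 2, Ba-L for line 3). After 7 days, RT activity measured in supernatant. EC50 from mean percent inhibition; n = 3 for IIIB, 8 for Ba-L.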

For series [2], the system named is Human immunodeficiency virus 1. The experiment in a line: Ratio of EC50 for HIV1 HXB2 in presence of 40% human serum to EC50 for HIV1 HXB2 in presence of 10% fetal bovine serum. Type of series: functional. In a few lines:
(§2)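 MT-4 cells batch-infected with HIV-1 HXB2 at MOI 0.0001 for 1 h at 37°C. Cells then plated at 4 × 10^4 per well onto serially diluted compound in medium containing 10% or 40% FBS, or 10–40% human serum. After 5 days, EC50 from MTS viability.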

Series [3] relates to Human immunodeficiency virus 1. Kind of series: Antiviral activity against HIV1 HXB2 in human MT4 cells assessed as inhibition of viral-induced viral cytopathic effect in presence of 10% fetal bovine serum and 40% human serum by MTS assay. The conditions noted are these: Human immunodeficiency virus 1, HXB2, MT4. Type of series: functional, organism-based. In a few lines: as §2
Background: Damage to the host cells serves as the signal in cytopathic effect assays.

Series [4] concerns Human immunodeficiency virus 1. Kind of series: Ratio of EC50 for HIV1 HXB2 in presence of 20% human serum to EC50 for HIV1 HXB2 in presence of 10% fetal bovine serum. Type of series: functional. In a few lines: as §2
The subject of series [5] is Human immunodeficiency virus 1. Kind of series: Antiviral activity against HIV1 HXB2 in human MT4 cells assessed as inhibition of viral-induced viral cytopathic effect in presence of 10% fetal bovine serum and 10% human serum by MTS assay. Type of series: functional, organism-based. To be noted: Human immunodeficiency virus 1, HXB2, MT4. In a few lines: as §2
Series [6] has as its system Human immunodeficiency virus 1. Kind of series: Ratio of EC50 for HIV1 HXB2 in presence of 30% human serum to EC50 for HIV1 HXB2 in presence of 10% fetal bovine serum. Type of series: functional. In a few lines:
as §2

Series [7] has as its target T1, Protease (Human immunodeficiency virus 1, UniProt Q9YQ12). Kind of series: Inhibition of HIV1 protease by fluorescent peptide substrate based assay. In a few lines:
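HIV-1 protease Ki from a continuous fluorescence activity assay using a fluorescent peptide substrate. Alternatively, Ki was calculated from the association and dissociation rate constants of the enzyme-inhibitor complex.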

Series [8] has as its system Human immunodeficiency virus 1. Kind of series: Antiviral activity against HIV1 HXB2 in human MT4 cells assessed as inhibition of viral-induced viral cytopathic effect in presence of 10% fetal bovine serum and 20% human serum by MTS assay. Type of series: functional, organism-based. The conditions noted are these: Human immunodeficiency virus 1, HXB2, MT4. In a few lines:
as §2

For series [9], the system named is Human immunodeficiency virus 1. Kind of series: Ratio of EC50 for HIV1 drug resistant mutant isolates from protease inhibitor treated HIV patient to EC50 for drug sensitive HIV1 NL4-3. Type of series: functional. In a few lines:
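Recombinant virus assay with clinical isolates from PI-experienced patients (94 isolates). Fold change is the EC50 against each isolate over the EC50 against reference wild-type HIV-1 NL4-3.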

Series [10] has as its system Human immunodeficiency virus 1. Kind of series: Antiviral activity against HIV1 NL4-3. Type of series: functional, organism-based. To be noted: Human immunodeficiency virus 1, NL4-3.
Series [11] relates to Human immunodeficiency virus 1. Kind of series: Antiviral activity against HIV1 HXB2 in human MT4 cells assessed as inhibition of viral-induced viral cytopathic effect in presence of 10% fetal bovine serum by MTS assay. Type of series: functional, organism-based. To be noted: Human immunodeficiency virus 1, HXB2, MT4. In a few lines:
as §2

Series [12] has as its system Human immunodeficiency virus 1. Kind of series: Antiviral activity against HIV1 HXB2 in human MT4 cells assessed as inhibition of viral-induced viral cytopathic effect in presence of 10% fetal bovine serum and 30% human serum by MTS assay. Type of series: functional, organism-based. To be noted: Human immunodeficiency virus 1, HXB2, MT4. In a few lines:
as §2

For series [13], the system named is Human immunodeficiency virus 1. The experiment in a line: Antiviral activity against HIV1 drug resistant mutant isolates from protease inhibitor treated HIV patient. Type of series: functional, organism-based.
Series [14] has as its system Human immunodeficiency virus 1. The experiment in a line: Ratio of EC50 for HIV1 HXB2 in presence of 10% human serum to EC50 for HIV1 HXB2 in presence of 10% fetal bovine serum. Type of series: functional. In a few lines: as §2
The target in series [15] is T1, Protease. The experiment in a line: Inhibition of HIV1 protease. In a few lines:
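Ki derived either from a continuous fluorescence activity assay of HIV-1 protease or from the ratio of the dissociation first-order rate constant to the bimolecular association rate constant for enzyme–inhibitor binding.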

Series [16] has as its system Human immunodeficiency virus 1. The experiment in a line: Antiviral activity against HIV1 HXB2 in human MT4 cells assessed as inhibition of viral-induced viral cytopathic effect in presence of 40% fetal bovine serum by MTS assay. Type of series: functional, organism-based. To be noted: Human immunodeficiency virus 1, HXB2, MT4. In a few lines: as §2
The nature of series [17]: Cytotoxicity against human IM9 cells. Type of series: cell-based, IM-9. To be noted: read-out: CCIC50. In a few lines: (§3)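 Uninfected B- and T-cell lines were exposed to serially diluted compound up to a highest concentration of 25 μM. The cell culture 50% inhibitory concentration (CCIC50) was determined.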
The nature of series [18]: Cytotoxicity against human U937 cells. Type of series: cell-based, U-937.
Series [19] in a line: Cytotoxicity against human MOLT4 cells. Type of series: cell-based, MOLT-4. The conditions noted are these: read-out: CCIC50. In a few lines: as §3
The test system of series [20] is Human immunodeficiency virus 1. The experiment in a line: Antiviral activity against HIV1 3B in human MT4 cells assessed as inhibition of viral-induced viral cytopathic effect by MTS assay. Type of series: functional, organism-based. To be noted: Human immunodeficiency virus 1, 3B. In a few lines: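 MT-4 cells in RPMI 1640 with 20% FBS, 20% IL-2 and gentamicin, 5 × 10^5 cells/ml, infected with HIV-1 IIIB at 100 TCID50 per well for 1 h at 37°C. Cells diluted sixfold onto serially diluted compound and incubated 5 days. Cytopathic effect read by MTS staining at OD 492 nm. EC50 by Hill-equation curve fit; n = 8.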

Series [21] concerns Human immunodeficiency virus 1. The experiment in a line: Antiviral activity against HIV1 HXB2 in human MT4 cells assessed as inhibition of viral-induced viral cytopathic effect by MTS assay. Type of series: functional, organism-based. To be noted: Human immunodeficiency virus 1, HXB2, MT4. In a few lines: as §2
Series [22] concerns Human immunodeficiency virus 1. Kind of series: Ratio of EC50 for HIV1 HXB2 in presence of 40 mg/ml HSA and 1 mg/ml alpha1-acid glycoprotein to EC50 for HIV1 HXB2. Type of series: functional. In a few lines: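 Same MT-4/HXB2 batch-infection format (MOI 0.0001, 1 h, 4 × 10^4 cells/well, 5-day MTS read-out), run with 40 mg/ml human serum albumin plus 1 mg/ml α1-acid glycoprotein.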

The nature of series [23]: Protein binding in human plasma. Type of series: ADME, cell-free. The conditions noted are these: read-out: PPB (converted).
Series [24] concerns Human immunodeficiency virus 1. Kind of series: Antiviral activity against HIV1 HXB2 in human HeLa cells by HeLa-CD4 MAGI assay. The conditions noted are these: Human immunodeficiency virus 1, HXB2, HeLa. Type of series: functional, organism-based. In a few lines:
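HeLa-CD4-LTR-β-gal cells kept in DMEM with 10% FBS and infected with HIV-1 HXB2 in a single-round assay. Read-out is β-galactosidase activity; n = 2; tested up to about 50 μM, the solubility limit.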

The subject of series [25] is Human immunodeficiency virus 1. Kind of series: Antiviral activity against HIV1 3B in human PBMC assessed as blockade of reverse transcriptase activity. Type of series: functional, organism-based. To be noted: Human immunodeficiency virus 1, 3B. In a few lines: as §1
Series [26] in a line: Cytotoxicity against human MT4 cells. Type of series: cell-based. To be noted: read-out: CCIC50. In a few lines:
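Mock-infected MT-4 cells run in parallel with the HIV-1 IIIB antiviral assay, in RPMI 1640 with FBS, IL-2 and gentamicin. Incubated 5 days at 37°C, 5% CO2, then MTS viability read at OD 492 nm. Highest concentration tested 25 μM. Reported as CCIC50.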

Series [27] deals with Human immunodeficiency virus 1. The experiment in a line: Antiviral activity against HIV1 HXB2 in human HeLa cells up to 50 uM by HeLa-CD4 MAGI assay. Type of series: functional, organism-based. In a few lines: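 HeLa-CD4-LTR-β-gal cells grown in DMEM with 10% FBS and infected with HIV-1 HXB2 for a single round of infection. Read-out is β-galactosidase activity. Tested up to the solubility limit (about 50 μM). EC50 from 2 determinations.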

Series [28] is described as follows: Selectivity index, ratio of CCIC50 for human MT4 cells to IC50 for HIV1 3B. Type of series: functional.
In series [29] the test system is Human immunodeficiency virus 1. The experiment in a line: Ratio of EC50 for HIV1 HXB2 in presence of 40% fetal bovine serum to EC50 for HIV1 HXB2 in presence of 10% fetal bovine serum. Type of series: functional. In a few lines:
as §2

Calls of active or inactive are those of the source. The calls are words filed in the database; no cut-off is given here.

T1 sequence (Q9YQ12 whole entry): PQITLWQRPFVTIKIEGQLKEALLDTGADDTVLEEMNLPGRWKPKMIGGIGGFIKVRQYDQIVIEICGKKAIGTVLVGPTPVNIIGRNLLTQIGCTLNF

Usually EC50 stands for the concentration at which the effect is half-maximal. Turning to `Cc1c(O)cccc1C(=O)N[C@@H](CSc1ccccc1)[C@H](O)CN1C[C@H]2CCCC[C@H]2C[C@H]1C(=O)NC(C)(C)C`, in series [1], the EC50 was found to be 36 nM.
As a reminder, the Ki is the equilibrium dissociation constant of an inhibitor or competing ligand from its target. Higher therefore signals weaker binding. Consider `CCC[C@@]1(CCc2ccccc2)CC(O)=C([C@H](CC)c2cccc(NS(=O)(=O)c3ccc(C(F)(F)F)cn3)c2)C(=O)O1`, for which the “Ratio EC50” value was determined as 16 in series [2]; 12.4 in series [4]; 14.1 in series [6]; 2.4 in series [9]; 7.7 in series [14]. The EC50 in series [3] was 660 nM; in series [5] it was 310 nM; in [8], 507 nM; in series [10], 76.2 nM; in [1], 304 nM; in series [11], 40.9 nM. Besides, the EC50 in series [12] was determined as 580 nM; in series [13], 190 nM. For the same molecule, the Ki in series [7] amounted to 0.008 nM.
On to `COC(=O)N[C@H](C(=O)N[C@@H](Cc1ccccc1)[C@@H](O)CN(Cc1ccc(-c2ccccn2)cc1)NC(=O)[C@@H](NC(=O)OC)C(C)(C)C)C(C)(C)C` [ATAZANAVIR], for which the “Ratio EC50” value in series [9] stood at 26. Besides, the EC50 was determined as 1.7 nM in series [10], 4.4 nM in [1] and 47 nM in [13].
As for `CC(C)CN(C[C@@H](O)[C@H](Cc1ccccc1)NC(=O)O[C@H]1CCOC1)S(=O)(=O)c1ccc(N)cc1`, the values for the Ki in series [7] and in series [15] were 0.057 nM and 0.036 nM, respectively. In series [9], the Ratio EC50 turned out to be 13.7. Moreover, the figures for the EC50 in series [10], in series [1] and in series [13] were 15.3 nM, 57 nM and 190 nM, respectively.
In the case of `CC(C)CN(C[C@@H](O)[C@H](Cc1ccccc1)NC(=O)O[C@H]1CO[C@H]2OCC[C@H]21)S(=O)(=O)c1ccc(N)cc1`, the EC50 was found to be 22 nM in series [3]; 11 nM in series [5]; 11 nM in series [16]; 15 nM in series [8]; 0.78 nM in series [10]; 2.8 nM in series [1]. Also, the 50% effective concentration (EC50) in series [11] was 5.6 nM; in series [12], 19 nM; in series [13], 4.6 nM.
With `CC(C)(C)NC(=O)[C@@H]1CN(Cc2cccnc2)CCN1C[C@@H](O)C[C@@H](Cc1ccccc1)C(=O)N[C@H]1c2ccccc2C[C@H]1O.O`, the “Ratio EC50” value in [9] turned out to be 26. The values for the EC50 in series [10] and in series [13] were 9.8 nM and 220 nM, respectively.
The corresponding values for `Cc1cccc(C)c1OCC(=O)N[C@@H](Cc1ccccc1)[C@@H](O)C[C@H](Cc1ccccc1)NC(=O)[C@H](C(C)C)N1CCCNC1=O` [LOPINAVIR] are 43, 4.4 nM and 230 nM.
As to `Cc1nc(COc2ccc(C[C@H](NC(=O)O[C@H]3CO[C@H]4OCC[C@H]43)[C@H](O)CN(CC(C)C)S(=O)(=O)c3ccc4c(c3)OCO4)cc2)cs1` [BRECANAVIR], the CC50 in series [17], in series [18], in series [19] and in [26] was greater than 25000 nM in each case. For the same molecule, the “Ratio EC50” value amounted to 5.2 in [2]; 2.2 in series [4]; 3.6 in series [6]; 8.2 in series [22]; 6.6 in [9]; 1.9 in series [14]. The “Ratio EC50” value in [29] was 1.6. In addition, the concentration giving a half-maximal response (EC50) amounted to 3.8 nM in [3]; 1.4 nM in series [5]; 1.1 nM in series [16]; 0.44 nM in [20]; 0.53 nM in [21]; 2.2 nM in series [8]. Besides, the EC50 is 0.18 nM in series [10]; greater than 90000 nM in [24]; 0.42 nM in series [1]; 0.7 nM in series [11]; 0.2 nM in [25]; 2.6 nM in series [12]. In series [13], this molecule displayed an EC50 of 0.88 nM. Besides, the fraction unbound in [23] was 0.02. In series [27], the result was inactive. Further, the Ratio in series [28] is greater than 55000.
